TRPC6 act – mouse TRPC6 channel activators, primary screen, cell-based, HEK293, membrane potential dye | B-score at 10 µM | Short transient receptor potential channel 6 (Mus musculus), Q61143 | HEK293-TRPC6 membrane potential dye fluorescence; stronger effect = higher value | hit rate 0.13% among 310,000;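 active = B-score of the integrated fluorescence ratio above library mean plus 3 SD, and starting fluorescence ratio within library mean plus 5 SD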;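 also: higher score means more depolarization so channel activation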
Target sequence (Q61143 whole entry, looked up): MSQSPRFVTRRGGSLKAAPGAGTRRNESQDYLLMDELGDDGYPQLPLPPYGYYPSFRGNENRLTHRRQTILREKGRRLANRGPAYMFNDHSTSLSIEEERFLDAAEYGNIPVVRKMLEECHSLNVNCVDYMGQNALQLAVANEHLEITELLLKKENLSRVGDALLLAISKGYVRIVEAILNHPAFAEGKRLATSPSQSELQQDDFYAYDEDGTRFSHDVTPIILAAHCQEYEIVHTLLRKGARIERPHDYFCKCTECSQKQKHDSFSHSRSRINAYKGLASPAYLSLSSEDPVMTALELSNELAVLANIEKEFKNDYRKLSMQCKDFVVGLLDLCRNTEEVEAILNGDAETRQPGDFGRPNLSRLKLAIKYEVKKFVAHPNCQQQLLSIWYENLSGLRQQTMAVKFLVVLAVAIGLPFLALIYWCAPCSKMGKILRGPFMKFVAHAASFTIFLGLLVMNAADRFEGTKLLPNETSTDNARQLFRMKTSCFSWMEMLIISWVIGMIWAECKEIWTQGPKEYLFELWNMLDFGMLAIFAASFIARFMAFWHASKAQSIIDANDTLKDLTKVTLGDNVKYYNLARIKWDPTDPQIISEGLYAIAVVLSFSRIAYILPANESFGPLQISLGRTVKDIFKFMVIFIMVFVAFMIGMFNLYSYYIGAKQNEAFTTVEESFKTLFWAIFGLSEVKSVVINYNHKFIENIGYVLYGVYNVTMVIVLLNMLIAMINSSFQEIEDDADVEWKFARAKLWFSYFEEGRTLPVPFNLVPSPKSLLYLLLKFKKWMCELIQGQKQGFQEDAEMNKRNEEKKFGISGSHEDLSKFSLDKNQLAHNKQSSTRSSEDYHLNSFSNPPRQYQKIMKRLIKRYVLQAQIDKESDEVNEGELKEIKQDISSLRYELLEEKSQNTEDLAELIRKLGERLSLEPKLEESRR
TRPC4 potent – positive allosteric modulators of TRPC4, primary screen, cell-based, mouse TRPC4beta, HEK293 mu-opioid, Fluo-4 calcium; hit rate 0.42% among 310,000; B-score at 10 µM; DAMGO EC20, Fluo-4 Ca2+ flux; stronger effect = higher value;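 active = B-score of calcium response area above 5 SD of library B-scores, with initial fluorescence ratio within 5 SD of library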;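 also: B-score of integrated fluorescence ratio over time as area under calcium response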
TRPC4 inh – inhibitors of mouse TRPC4 channel, primary screen, Fluo4 calcium, HEK293 TRPC4beta/mu-opioid cells; Short transient receptor potential channel 4 (Mus musculus), Q9QUQ5; hit rate 0.39% among 300,000; B-score at 10 µM; DAMGO-evoked Fluo4 calcium flux; stronger effect = lower value;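 active = B-score over 3 SD under the library average, no early fluorescence shift, positive overall ratio signal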
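Assay system: TRPC4beta/mu-opioid receptor HEK293 cell line; compound dosing: single concentration per test compound; detection: Fluo4 Ca2+ flux fluorescence; evaluation: per-well B score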
TRPC4 agonist – activators of mouse TRPC4 channel, primary screen, Fluo4 calcium, HEK293 TRPC4beta/mu-opioid cells. Fluo4 calcium fluorescence; stronger effect = higher value. hit rate 0.49% among 310,000. B-score at 10 µM. AID 2237, 2010;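 active = B-score above 5 SD of library B-scores, and initial fluorescence ratio not above library mean plus 5 SD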;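 also: positive B-score marks a calcium rise read as TRPC4 activation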
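Assay system: HEK293 stable line with TRPC4beta plus mu-opioid receptor; schedule: 45 min room-temperature Fluo4 loading, 110 s read; technique: kinetic Fluo4 calcium fluorescence; evaluation: integrated baseline-normalised fluorescence ratio, converted to per-well B score; controls: buffer (low) and maximal DAMGO (high)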
TRPC6 inhibitor – mouse TRPC6 channel inhibitors, primary screen, cell-based, HEK293, membrane potential dye | Short transient receptor potential channel 6 (Mus musculus), Q61143 | ACh-evoked depolarization; stronger effect = lower value | AID 2553, 2010 | B-score at 10 µM | hit rate 1.1% among 310,000;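 active = B-score under library mean minus 3 SD, initial fluorescence not abnormally high, positive integrated signal ratio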;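 also: B-score derived from integrated fluorescence ratio over the kinetic read; more negative B-score means stronger inhibition of depolarization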
Starred values were filed as active, the others as inactive; i = inactive; ! = a repeat was not active. A selection: hits, their analogues and other compounds. The true share with any hit is near 2.3%.

SMILES	TRPC6 act	TRPC4 potent	TRPC4 inh	TRPC4 agonist	TRPC6 inhibitor
c1ccc(-c2cc(-c3ccccc3)[n+](-c3ccccc3)c(-c3ccccc3)c2)cc1	i	18*	i	i	i
CCOC(=O)c1cc(C)n(CCc2cnc[nH]2)c1C	i	i	i	138*	i
CCC(COC(=O)c1cc(OC)c(OC)c(OC)c1)(c1ccccc1)N(C)C (stereo unspecified)	i	i	i	54*!	i
CCN(CC)P(c1n(C)cc[n+]1C)N(CC)CC	i	i	i	i	i
CCN(CC)c1ccc(CNCCc2ccc(F)cc2)cc1	i	i	i	51*	i
COc1ccc(Cl)cc1C(=O)C1CCCN(CCO)C1 (stereo unspecified)	i	i	i	70*	i
CN1CC(C(=O)c2ccc([N+](=O)[O-])cc2)C(c2ccc(Cl)cc2)C1 (stereo unspecified)	i	13*	i	i	i
Fc1ccc(C2NCCc3[nH]cnc32)cc1 (stereo unspecified)	i	i	i	60*	i
Clc1ccc(N2CC2c2ccncc2)cc1 (stereo unspecified)	i	i	i	i	i
Cc1ccc(-c2cc(-c3ccc(C)cc3)[n+](-c3ccc(C(=O)[O-])cc3)c(-c3ccc(C)cc3)c2)cc1	i	i	i	60*	i
CCOc1c(Cl)cc(CNC(C)C(O)c2ccccc2)cc1OC (stereo unspecified)	i	i	-6*	i	i
CN(C)S(=O)(=O)c1cccc(C(=O)N2CCC(C(=O)O)(c3ccccc3)CC2)c1	i	i	i	i	i
c1ccc2c(c1)CSc1ccccc1C2C1=NCCN1 (stereo unspecified)	i	i	i	i	i
CN(C)C(CNC(=O)Cc1ccc(Br)cc1)c1ccccc1 (stereo unspecified)	i	i	i	175*	i
COc1cc(OC)c(OC)cc1CNC(C)C(O)c1ccccc1 (stereo unspecified)	i	i	i	i	i
COc1ccc(CN2CCN(C(=O)Cc3ccccc3)CC2)c(OC)c1	i	i	i	i	i
O=C(c1ccc(C(F)(F)F)cc1)C1CCCN(Cc2ccncc2)C1 (stereo unspecified)	i	i	i	51*	i
CNC(=O)N(C)c1ccc(C(O)(C(=O)OC)C(F)(F)F)cc1 (stereo unspecified)	i	i	i	i	i
CCOC(=O)C1(CCc2ccccc2)CCN(Cc2cccc3c2OCO3)CC1	i	i	-6*	i	i
COc1ccc(Br)cc1CN1CCN(C(=O)Cc2ccccc2)CC1	i	i	-6*	i	i
Clc1ccc(N2CCNCC2)nn1	i	22*	i	i	i
Cc1cccc(-n2c(O)c(C)c(=O)[nH]c2=S)c1	i	i	i	i	i
CCOP(=O)(Cc1cc(C(=O)CC)c(C)o1)OCC	i	i	i	i	i
COc1ccc(CCNCc2cccn2C)cc1OC	i	i	i	i	i
CCN1CCN(c2cc(N3CCCC3)c([N+](=O)[O-])cc2F)CC1	i	17*	i	i	i
Cc1cc(OC(=O)N(C)C)nc(SCc2c(Cl)cccc2Cl)n1	i	11*	i	i	i
O=[N+]([O-])c1ccc(N2CCCC2)c(F)c1Br	i	i	i	i	i
O=C(c1ccc(F)c([N+](=O)[O-])c1)N1CC2CC(C1)c1cccc(=O)n1C2 (stereo unspecified)	i	i	i	i	i
COc1ccc(C(=O)C2CCCN(Cc3ccc(C)s3)C2)c(OC)c1 (stereo unspecified)	i	i	i	i	i
